TPT1 inhibitor: blocks Candida albicans tRNA 2'-phosphotransferase; inhibition, % at 5 µM; 300,000 compounds, 0.81% hits; recombinant caTPT1, FP RNA substrate dephosphorylation; AID 1962;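 active means inhibition above the mean of all tested compounds plus 3 SD, set per screening campaign, cut at about 24% in these data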
Myeloid diff MLP: myeloid differentiation induction; ER-HoxA9 myeloid progenitors, lysozyme-GFP differentiation, flow cytometry; calls only at 10 µM; 360,000 compounds, 1% hits;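 active means normalized GFP-positive differentiation at or above the plate's own cutoff, the solvent-only control mean plus 3 SD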;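 further: cells exposed to compound for four days before flow analysis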
HNF4A DNA FP: change in binding of human HNF4 alpha to DNA; P41235; HNF4a-FITC DNA binding, fluorescence polarization, 1 h; activity change, % at 10 µM; 360,000 compounds, 0.3% hits; in the data active means activity change above about 30%, passing the limit was not always enough
CSN deneddyl inh: CSN deneddylation inhibition. Q92905. Purified CSN, SCF-Nedd8-OG deneddylation, fluorescence polarization. inhibition, % at 12.5 µM. 360,000 compounds, 0.38% hits. AID 651999;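 active means pattern-corrected inhibition above about 35%, with an unprinted fluorescence ratio check between 0.5 and 1.5, limit read from the data, passing the limit was not always enough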
Target sequence (Q92905 whole entry, looked up, one chain of several): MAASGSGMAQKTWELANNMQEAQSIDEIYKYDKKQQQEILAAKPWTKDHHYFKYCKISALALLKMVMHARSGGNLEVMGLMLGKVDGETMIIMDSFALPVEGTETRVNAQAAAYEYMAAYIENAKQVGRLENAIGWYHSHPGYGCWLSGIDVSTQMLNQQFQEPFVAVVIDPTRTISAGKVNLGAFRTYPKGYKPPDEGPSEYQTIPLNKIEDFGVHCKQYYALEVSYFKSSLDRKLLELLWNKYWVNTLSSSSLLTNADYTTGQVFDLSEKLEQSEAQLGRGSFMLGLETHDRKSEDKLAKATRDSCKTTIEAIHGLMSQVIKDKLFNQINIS
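Schedule: reaction 90 min, room temperature / Assay system: HEK293T-derived human Csn5 enzyme / Input: Csn5 at 0.24 nM final / Measure: inhibition of Csn5 cleavage, % / Control set: substrate-only high control, full reaction low control / Technique: fluorescence polarization of the substrate / Buffer or medium: Tris/NaCl/DTT buffer, pH 7.5 / Reagent: SCFSkp2-Nedd8OG substrate at 10 nM final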
Rpn11 block: inhibitors of human proteasome Rpn11; O00487; human 26S proteasome, Ub4-pepOG fluorescence polarization; 20S core pre-blocked with epoxomicin; inhibition, % at 20 µM; 360,000 compounds, 0.59% hits; AID 588493;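 active means inhibition at 20 µM, scaled to each plate's controls, above about 33%, limit read from the data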
TPT1 inh confirm: confirmation of Candida albicans TPT1 inhibitors. shares compounds with TPT1 inhibitor. recombinant caTPT1, fluorescence polarization, RNase T1 coupled. inhibition, % at 5 µM. 2,400 compounds, 74% hits. AID 2149;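 active means inhibition above the primary screen limit, the mean inhibition of all tested compounds plus 3 SD, cut at about 25% in these data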
RNase T1 counter: counter-screen for TPT1 inhibitors: inhibitors of Aspergillus oryzae RNase T1. inhibition, % at 5 µM. shares compounds with TPT1 inhibitor. RNase T1 cleavage, fluorescence polarization, 1536-well. 2,400 compounds, 83% hits;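 active means inhibition above the solvent-only control well mean plus 3 SD, limit set per screening run, cut at about 23% in these data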;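 further: inhibitors block cleavage so intact labeled substrate keeps polarization high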
Target sequence (P00651 whole entry, looked up): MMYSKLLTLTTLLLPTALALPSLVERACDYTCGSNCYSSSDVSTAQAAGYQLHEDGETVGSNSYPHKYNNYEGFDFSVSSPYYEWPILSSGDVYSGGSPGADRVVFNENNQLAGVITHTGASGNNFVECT
Numbers stand for hits; . = inactive; / = not tested or not shown; + = active, no number. This is a sample that favours compounds with a hit; in the whole collection about 2.3% have one here.

SMILES | TPT1 inhibitor | Myeloid diff MLP | HNF4A DNA FP | CSN deneddyl inh | Rpn11 block | TPT1 inh confirm | RNase T1 counter
O[C@@H]1CCCN2CCc3c([nH]c4ccccc34)[C@H]12 | 30.3 | . | . | . | . | . | 23.1
Cc1ccc(N2C(=O)NC(=O)/C(=C\c3cc(C)n(-c4ccc(C(=O)O)cc4)c3C)C2=O)cc1 | . | . | . | . | . | / | /
c1cc2c(cc1N1CCCCC1)C1CC2CCN1 (configuration not stated) | / | . | . | . | . | / | /
COc1ccc(-n2nnnc2C(CCSC)N2CCC3(CC2)C(=O)NCN3c2ccccc2)cc1 (configuration not stated) | / | . | . | . | . | / | /
O=c1[nH]c(=O)n(-c2ccc(Cl)cc2)c(O)c1C=Nc1ccc(S(=O)(=O)Nc2nccs2)cc1 | 31.0 | . | . | . | . | 37.3 | 51.8
Nc1c([N+](=O)[O-])cc(F)c(N2CCNCC2)c1Br | 26.7 | . | . | . | . | . | .
COc1ccc2c(c1)C13CCN4CC5=CCOC6CC(=O)N2C1C6C5CC43 (configuration not stated) | / | . | . | . | . | / | /
COc1ccc(C(c2nnnn2C2CCCC2)N2CCC3(CC2)C(=O)NCN3c2ccccc2)cc1 (configuration not stated) | / | . | . | . | . | / | /
Cc1ccc(N2C(=O)NC(=O)/C(=C\C=C\c3ccco3)C2=O)cc1 | 42.8 | . | . | . | . | 34.5 | 53.6
C=CCn1c(=O)c(C=Nc2cccnc2Cl)c(O)n(CCCC)c1=O | 43.5 | . | . | . | . | . | 23.3
CCC(c1nnnn1-c1ccc2c(c1)OCCO2)N1CCC2(CC1)C(=O)NCN2c1ccccc1 (configuration not stated) | / | . | . | . | . | / | /
CN(C)c1ccc(/C=C/[N+](=O)[O-])cc1 | 51.0 | . | . | . | . | 72.8 | 89.8
CN1C(=O)/C(=C\c2ccc(N3CCCCC3)o2)C(=O)NC1=S | 113.0 | . | . | . | / | 141.6 | 135.5
Oc1ccc2c3c1O[C@H]1c4[nH]c5ccccc5c4C[C@@]4(O)[C@@H](C2)N(CC2CC2)CC[C@]314 | . | . | . | . | . | / | /
C[C@@H]1CN([C@@H](C)CO)C(=O)CCCn2nncc2CO[C@H]1CN(C)C(=O)Oc1ccccc1 | / | . | . | . | . | / | /
C#CC1(O)CCC2C3CCC4=C/C(=N/OCC(=O)NCC(=O)NC(C(=O)O)C(C)C)CC[C@]4(C)C3CC[C@@]21C (some centres not stated) | / | . | . | . | . | / | /
Cc1ccc(OCCn2cccc2/C=C2/C(=O)NC(=O)N(Cc3ccco3)C2=O)cc1 | 25.4 | . | . | . | . | 40.5 | 27.4
O=C1NCN(c2ccccc2)C12CCN(C(c1ccnc3ccccc13)c1nnnn1-c1ccc3c(c1)OCCO3)CC2 (configuration not stated) | / | . | . | . | . | / | /
CN1CCN(c2ccc(/C=C3\C(=O)NC(=S)N(c4cccc(Br)c4)C3=O)o2)CC1 | 131.7 | . | . | . | / | 151.8 | 142.3
CCOC(=O)c1cc2ccccc2n1C1CCN(Cc2ccccc2)CC1 | / | . | . | . | / | / | /
CC1(O)CCN2C(=O)CCc3cccc1c32 (configuration not stated) | / | . | . | . | . | / | /
Cc1cccc(-n2c(O)c(C=Nc3ccc(S(N)(=O)=O)cc3)c(=O)[nH]c2=O)c1 | 29.5 | . | . | . | . | . | .
Cc1ccc(N2C(=O)NC(=O)/C(=C/c3ccc(-c4ccc(C(=O)O)c(Cl)c4)o3)C2=O)cc1 | . | . | . | . | . | / | /
CCOC(=O)c1cccc(C2=C(CNC(=O)c3nccs3)[C@H]3CC[C@@H](C2)N3Cc2ccccc2)c1 | / | . | . | . | . | / | /
CCc1ccc(N2C(=O)NC(=O)/C(=C/c3ccsc3)C2=O)cc1 | 28.3 | / | / | / | / | . | 23.7
SMILES | TPT1 inhibitor | Myeloid diff MLP | HNF4A DNA FP | CSN deneddyl inh | Rpn11 block | TPT1 inh confirm | RNase T1 counter
COc1ccc(CN2Cc3cc(N4CCCCC4)ccc3-n3nncc3C2)cc1 | / | . | . | . | . | / | /
Cc1cc(/C=C2\C(=O)NC(=O)N(Cc3ccco3)C2=O)c(C)n1-c1ccc(C(=O)O)cc1 | 25.2 | . | . | . | . | . | .
CN1C(=O)C(=Cc2sc(=O)n(-c3ccccc3)c2N(C)C)C(=O)N(C)C1=O | 41.6 | . | . | . | / | 53.5 | 70.7
Cc1cc(/C=C2\C(=O)NC(=O)N(Cc3ccco3)C2=O)c(C)n1-c1ccc(O)cc1 | . | . | . | . | . | / | /
CCn1c(O)c(C=Nc2cc(Cl)ccc2Cl)c(=O)n(CC)c1=O | . | . | . | . | . | / | /
Cc1cc(/C=C2\C(=O)NC(=O)N(Cc3ccccc3)C2=O)c(C)n1-c1ccc(Cl)c(C(=O)O)c1 | . | . | . | . | . | / | /
CCCC1(CC(C)CC)C(=O)NC(=O)NC1=O (configuration not stated) | / | . | . | . | . | / | /
C#C[C@]1(O)CC[C@H]2[C@@H]3CCC4=Cc5nc6nc7ccccc7n6cc5C[C@]4(C)[C@H]3CC[C@@]21C | 32.2 | + | . | . | . | 33.4 | 43.9
Cc1cc(C=C2C(=O)N(C)C(=O)N(C)C2=O)c(C)n1-c1ccccc1 | . | . | . | . | . | / | /
C[C@@H]1CN([C@H](C)CO)C(=O)CCCn2cc(nn2)CO[C@H]1CN(C)C(=O)Oc1cccc2ccccc12 | / | . | . | . | . | / | /
Cc1ccnc(NS(=O)(=O)c2ccc(N=Cc3c(O)n(C)c(=O)n(C)c3=O)cc2)n1 | 85.1 | . | . | . | . | 62.4 | 77.2
CN(Cc1cccc(-c2ccncc2)c1)C(=O)Oc1ccccc1Cc1ccccc1 | / | . | . | . | / | / | /
O=P(/C=C1\OCc2ccccc21)(Oc1ccccc1)Oc1ccccc1 | / | . | . | . | / | / | /
CC(C)(C)n1nnnc1C(CCc1ccccc1)N1CCC2(CC1)C(=O)NCN2c1ccccc1 (configuration not stated) | / | . | . | . | . | / | /
CN1C(=O)C(=Cc2ccc(Sc3ccccc3)o2)C(=O)N(C)C1=S | 36.5 | . | . | . | 43.5 | . | 37.5
C/C(=C\c1ccc(N(C)C)cc1)[N+](=O)[O-] | . | . | . | . | . | / | /
Cc1ccc(N2C(=O)NC(=O)/C(=C\c3ccoc3)C2=O)cc1 | 133.4 | . | . | 57.8 | . | 26.8 | 36.9
Cc1cc(/C=C2\C(=O)NC(=O)N(Cc3ccccc3Cl)C2=O)c(C)n1-c1ccc(C(=O)O)cc1 | 60.3 | . | . | . | / | . | 24.1
O=C1NC(=O)N(c2ccc3c(c2)OCO3)C(=O)/C1=C/c1ccsc1 | . | . | . | . | . | / | /
COc1cc(/C=C2\C(=O)NC(=O)N(c3ccccc3)C2=O)cc(OC)c1O | 50.7 | . | . | . | . | . | .
O=c1[nH]c(=O)n(CCc2ccc(F)cc2)c(O)c1C=NCCCn1ccnc1 | 38.9 | . | . | . | . | 33.3 | 44.2
C=CCN1C(=O)/C(=C\c2ccc(N3CCOCC3)o2)C(=O)NC1=S | 107.9 | . | 56.0 | . | / | 120.3 | 123.6
